Measurements gathered from unrelated publications.
Compare with care: the assays were run in different laboratories. In brackets after ≈: the same amount, converted by molar mass.
Organism: Pichia kudriavzevii

`CCCCCCCCCCCCCC(O)CC(O)CO` (centres unmarked) gave an IC50 of 196 µg/mL (≈ 681 µM) (microbial growth; broth dilution; ATCC6258).
The MIC of `Fc1ccc(C2(Cn3cncn3)CO2)c(F)c1` (centres unmarked) is reported as > 31.3 µg/mL (microbial growth; broth dilution; ATCC6258; 48 h).
For `CCCCCOc1c(OC)cc(NC(C)CCCNC(=O)C(N)Cc2cc3ccccc3[nH]2)c2nc(C(C)(C)C)ccc12` (centres unmarked), the IC50 was 4.28 µg/mL (≈ 7.28 µM) (microbial growth; ATCC6258).
`CCCCCCCCCCCCCN1CCN(CC(O)(Cn2cncn2)c2ccc(F)cc2F)CC1` (centres unmarked) has an MIC of 0.975 µg/mL (≈ 1.93 µM) (microbial growth; broth dilution; ATCC6258; 48 h).
`OC(Cn1cncn1)(Cn1cncn1)c1ccc(F)cc1F` gave an MIC90 of 64 µg/mL (≈ 209 µM) (microbial growth).
For `CCCCCCCCCCN1CCN(CC(O)(Cn2cncn2)c2ccc(F)cc2F)CC1` (centres unmarked), the MIC was 1.95 µg/mL (≈ 4.21 µM) (microbial growth; broth dilution; ATCC6258; 48 h).
For `CCCCCOc1c(OC)cc(NC(C)CCCNC(=O)C(N)CC(C)C)c2nc(C(C)(C)C)ccc12` (centres unmarked), the MFC was 10 µg/mL (≈ 19.4 µM) (microbial killing; ATCC6258).
`C[C@@H]1[C@H](O)[C@@H](C)/C=C/C=C/C=C/C=C/C=C/C=C/C=C/[C@H](O[C@@H]2O[C@H](C)[C@@H](O)[C@H](N)[C@@H]2O)C[C@@H]2O[C@](O)(C[C@@H](O)C[C@@H](O)[C@H](O)CC[C@@H](O)C[C@@H](O)CC(=O)O[C@H]1C)C[C@H](O)[C@H]2C(=O)O` gave an IC50 of 0.95 µg/mL (≈ 1.03 µM) (microbial growth; ATCC6258).
For `C[C@@H](c1ncncc1F)[C@](O)(Cn1cncn1)c1ccc(F)cc1F`, the MIC90 was 0.25 µg/mL (≈ 0.716 µM) (microbial growth).
With `C[C@@H]1[C@H](O)[C@@H](C)/C=C/C=C/C=C/C=C/C=C/C=C/C=C/[C@H](O[C@@H]2O[C@H](C)[C@@H](O)[C@H](N)[C@@H]2O)C[C@@H]2O[C@](O)(C[C@@H](O)C[C@@H](O)[C@H](O)CC[C@@H](O)C[C@@H](O)CC(=O)O[C@H]1C)C[C@H](O)[C@H]2C(=O)O` the MFC was 1.25 µg/mL (≈ 1.35 µM) (microbial killing; ATCC6258).
`CN1CCN(CC(O)(Cn2cncn2)c2ccc(F)cc2F)CC1` (centres unmarked) gave an MIC of 15.6 µg/mL (≈ 46.2 µM) (microbial growth; broth dilution; ATCC6258; 48 h).
For `COc1cc(NC(C)CCCN)c2nc(C(C)(C)C)ccc2c1Oc1ccc(Cl)c(Cl)c1` (centres unmarked), the IC50 was 8.65 µg/mL (≈ 18.2 µM) (microbial growth; ATCC6258).
`C#CCCCCCCCCC=CCC(O)CC(O)CO` (centres unmarked) gave an IC50 of > 8 µg/mL (microbial growth; broth dilution; ATCC6258).
For `CCCCCCOc1c(OC)cc(NC(C)CCCN)c2nc(C(C)(C)C)ccc12` (centres unmarked), the IC50 was 7.16 µg/mL (≈ 17.2 µM) (microbial growth; ATCC6258).
The MIC of `OC(CN1CCOCC1)(Cn1cncn1)c1ccc(F)cc1F` (centres unmarked) is reported as > 31.3 µg/mL (microbial growth; broth dilution; ATCC6258; 48 h).
`CCCCCCOc1c(OC)cc(NC(C)CCCN)c2nc(C(C)(C)C)cc(C)c12` (centres unmarked) gave an IC50 of 3.73 µg/mL (≈ 8.68 µM) (microbial growth; ATCC6258).
The IC50 of `C=CCCCCCCCCCCCC(O)CC(O)CO` (centres unmarked) is reported as > 200 µg/mL (microbial growth; broth dilution; ATCC6258).
`CCCCCCCCOc1c(OC)cc(NC(C)CCCN)c2nc(C(C)(C)C)ccc12` (centres unmarked) gave an IC50 of 5.82 µg/mL (≈ 13.1 µM) (microbial growth; ATCC6258).
For `C[C@@H]1[C@H](O)[C@@H](C)/C=C/C=C/C=C/C=C/C=C/C=C/C=C/[C@H](O[C@@H]2O[C@H](C)[C@@H](O)[C@H](N)[C@@H]2O)C[C@@H]2O[C@](O)(C[C@@H](O)C[C@@H](O)[C@H](O)CC[C@@H](O)C[C@@H](O)CC(=O)O[C@H]1C)C[C@H](O)[C@H]2C(=O)O`, the MIC was 1.25 µg/mL (≈ 1.35 µM) (microbial growth; ATCC6258).
With `CC[C@H](C)C[C@H](C)CCCCCCCCC(=O)N[C@H]1C[C@@H](O)[C@@H](NCCN)NC(=O)[C@@H]2[C@@H](O)CCN2C(=O)[C@H]([C@H](O)CCN)NC(=O)[C@H]([C@H](O)[C@@H](O)c2ccc(O)cc2)NC(=O)[C@@H]2C[C@@H](O)CN2C(=O)[C@H]([C@@H](C)O)NC1=O` the MIC was 0.48 µg/mL (≈ 0.439 µM) (microbial growth; broth dilution; ATCC6258; 48 h).
With `OC(Cn1cncn1)(Cn1cncn1)c1ccc(F)cc1F` the MIC90 was 256 µg/mL (≈ 836 µM) (microbial growth; broth dilution; 24 h).
`CCCCCCCCCCCCN1CCNCC1` gave an MIC of 1.95 µg/mL (≈ 7.66 µM) (microbial growth; broth dilution; ATCC6258; 48 h).
`CCC(C)n1ncn(-c2ccc(N3CCN(c4ccc(OCC5COC(Cn6cncn6)(c6ccc(Cl)cc6Cl)O5)cc4)CC3)cc2)c1=O` (centres unmarked) has an MIC90 of 0.5 µg/mL (≈ 0.709 µM) (microbial growth).
